# Data as given in ChEMBL document CHEMBL1629691, “Intrapulmonary pharmacokinetics and pharmacodynamics of micafungin in adult lung transplant patients” (Antimicrob Agents Chemother, 2010).
# Numbered stars: 1 amine (or outer) side, 2 acyl side, 3 side chain; on linkers, the order of the positions; unused ones are H or OH. Bridge positions count the residues as written; N and C are the ends. Square brackets hold non-standard residues; d marks the D form. Peptide text beside a SMILES is read from it. * marks the point of attachment. hTyr(3S-OH,4S-OH,3'-OSO3H) = N[C@H](C(=O)O)[C@H](O)[C@@H](O)c1ccc(O)c(OS(=O)(=O)O)c1; Orn(4R-OH,5R-OH) = O=C([C@H](C[C@@H](O)[C@@H](O)N[*:3])N[*:1])[*:2]; Pro(3S-OH,4S-Me) = C[C@H]1CN[C@H](C(=O)O)[C@H]1O; X1 = CCCCCOc1ccc(-c2cc(-c3ccc(C(=O)*)cc3)no2)cc1; Gln(3R-OH) = NC(=O)C[C@@H](O)[C@H](N)C(=O)O; Hyp = O=C(O)[C@@H]1C[C@@H](O)CN1
# How the values were obtained:
# [1] = AUC (0 to 24 hrs) in alveolar cell of lung transplant recipient invasive aspergillosis patient plasma at 150 mg, iv administered as single dose; format: ADME, organism-based, Pneumocyte; design: time < 24 hr, dose 150 mg, route intravenous; details: human, alveolar cells
# How it was run: (§1)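 Single 150-mg IV dose in adult lung transplant recipients. Plasma, ELF (epithelial lining fluid) and alveolar cell concentrations were measured by HPLC at the time of bronchoscopy. AUC0-24 came from a population model: a linear four-compartment model fit to all compartments, with the plasma two-compartment model used for the plasma profile.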
# [2] = Drug level in alveolar cells of lung transplant recipient invasive aspergillosis patient at 150 mg, iv single dose measured after 5 hrs post dose by HPLC; details: human, read-out: Drug uptake
# [3] = tested on: Homo sapiens; experiment: Hepatotoxicity in lung transplant recipient invasive aspergillosis patient assessed as serum ALT level at 150 mg, iv measured post last dose; details: in vivo
# [4] = Drug level in alveolar cells of lung transplant recipient invasive aspergillosis patient at 150 mg, iv QD for 4 consecutive days measured after 18 hrs post last dose by HPLC; format: ADME, organism-based, Pneumocyte; details: human, read-out: Drug uptake
# How it was run: (§2)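 150-mg IV micafungin, then bronchoscopy with BAL (20-ml saline aliquots) at the stated time after the dose. Blood was drawn in heparin at the same time. The BAL fluid was spun at 400 × g for 5 min at 4°C; supernatant and cell pellet were frozen at −80°C. Micafungin was measured by solid-phase extraction and C8 HPLC with UV detection at 271.5 nm, using anidulafungin as internal standard.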
# [5] = Ratio of total Cmax to MIC90 in lung transplant recipient invasive aspergillosis patient infected with Aspergillus fumigatus; format: functional
# [6] = Drug level in epithelial lining fluid of lung transplant recipient invasive aspergillosis patient at 150 mg, iv QD for 4 consecutive days measured after 24 hrs post last dose by HPLC; format: ADME, organism-based; details: human, read-out: Drug uptake; how it was run: as §2
# [7] = Drug level in alveolar cells of lung transplant recipient invasive aspergillosis patient at 150 mg, iv QD for 4 consecutive days measured after 24 hrs post last dose by HPLC; format: ADME, organism-based, Pneumocyte; details: human, read-out: Drug uptake; how it was run: as §2
# [8] = Ratio of Cmax in lung transplant recipient invasive aspergillosis patient alveolar cell to MIC90 for Aspergillus fumigatus; format: functional, Pneumocyte
# [9] = Drug level in epithelial lining fluid of lung transplant recipient invasive aspergillosis patient at 150 mg, iv QD for 4 consecutive days measured after 8 hrs post last dose by HPLC; format: ADME, organism-based; details: human, read-out: Drug uptake; how it was run: as §2
# [10] = Ratio of drug level in alveolar cell to plasma of lung transplant recipient invasive aspergillosis patient at 150 mg, iv single dose measured after 5 hrs post dose; details: human, alveolar cells / plasma
# [11] = Drug level in alveolar cells of lung transplant recipient invasive aspergillosis patient at 150 mg, iv QD for 4 consecutive days measured after 8 hrs post last dose by HPLC; format: ADME, organism-based, Pneumocyte; details: human, read-out: Drug uptake; how it was run: as §2
# [12] = Ratio of AUC (0 to 24 hrs) in lung transplant recipient invasive aspergillosis patient epithelial lining fluid to MIC90 for Aspergillus fumigatus; format: functional
# [13] = AUC (0 to 24 hrs) in lung transplant recipient invasive aspergillosis patient plasma at 150 mg, iv administered as single dose; format: ADME, organism-based; design: dose 150 mg, time < 24 hr, route intravenous; details: human; how it was run: as §1
# [14] = Ratio of drug level in alveolar cell to plasma of lung transplant recipient invasive aspergillosis patient at 150 mg, iv QD for 4 consecutive days measured after 24 hrs post last dose; format: ADME, organism-based, Pneumocyte; details: human, alveolar cells / plasma
# [15] = Ratio of drug level in epithelial lining fluid to plasma in lung transplant recipient invasive aspergillosis patient at 150 mg, iv measured after 5 hrs post last dose; details: human
# [16] = Ratio of drug level in alveolar cell to plasma of lung transplant recipient invasive aspergillosis patient at 150 mg, iv QD for 4 consecutive days measured after 8 hrs post last dose; format: ADME, organism-based, Pneumocyte; details: human, alveolar cells / plasma
# [17] = Ratio of AUC (0 to 24 hrs) in lung transplant recipient invasive aspergillosis patient plasma to MIC90 for Aspergillus fumigatus; format: functional
# [18] = Drug level in alveolar cells of lung transplant recipient invasive aspergillosis patient at 150 mg, iv QD for 4 consecutive days measured after 3 hrs post last dose by HPLC; format: ADME, organism-based, Pneumocyte; details: human, read-out: Drug uptake; how it was run: as §2
# [19] = Volume of distribution in lung transplant recipient invasive aspergillosis patient at 150 mg, iv QD for 4 consecutive days by HPLC; format: ADME, organism-based; details: human, in vivo
# [20] = Ratio of drug level in epithelial lining fluid to plasma in lung transplant recipient invasive aspergillosis patient at 150 mg, iv QD for 4 consecutive days measured after 3 hrs post last dose; format: ADME, organism-based; details: human
# [21] = Cmax in lung transplant recipient invasive aspergillosis patient plasma at 150 mg, iv QD for 4 consecutive days by HPLC; format: ADME, organism-based; design: dose 150 mg, route intravenous; details: human
# How it was run: (§3)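 150-mg IV dose; BAL at 3, 5, 8, 18 or 24 h after the dose, about 4 subjects per time group. Plasma, ELF and alveolar cell drug was measured by reversed-phase HPLC with UV detection. Values were averaged per time point. Cmax is the highest mean over the five groups; Tmax is the mean dose-to-BAL time of that group.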
# [22] = Drug level in lung transplant recipient invasive aspergillosis patient plasma at 150 mg, iv QD for 4 consecutive days measured after 8 hrs post last dose by HPLC; format: ADME, organism-based; details: human, read-out: Drug uptake; how it was run: as §2
# [23] = Drug level in lung transplant recipient invasive aspergillosis patient plasma at 150 mg, iv QD for 4 consecutive days measured after 18 hrs post last dose by HPLC; format: ADME, organism-based; details: human, read-out: Drug uptake; how it was run: as §2
# [24] = Tmax in epithelial lining fluid of lung transplant recipient invasive aspergillosis patient at 150 mg, iv QD for 4 consecutive days by HPLC; format: ADME, organism-based; details: human; how it was run: as §3
# [25] = Cmax in alveolar cells of lung transplant recipient invasive aspergillosis patient at 150 mg, iv QD for 4 consecutive days by HPLC; format: ADME, organism-based, Pneumocyte; design: dose 150 mg, route intravenous; details: human; how it was run: as §3
smiles,measurement,setting,value
"CCCCCOc1ccc(-c2cc(-c3ccc(C(=O)N[C@H]4C[C@@H](O)[C@@H](O)NC(=O)[C@@H]5[C@@H](O)[C@@H](C)CN5C(=O)[C@H]([C@H](O)CC(N)=O)NC(=O)[C@H]([C@H](O)[C@@H](O)c5ccc(O)c(OS(=O)(=O)O)c5)NC(=O)[C@@H]5C[C@@H](O)CN5C(=O)[C@H]([C@@H](C)O)NC4=O)cc3)no2)cc1 [MICAFUNGIN] (X1-[Orn(4R-OH,5R-OH)]T[Hyp][hTyr(3S-OH,4S-OH,3'-OSO3H)][Gln(3R-OH)][Pro(3S-OH,4S-Me)]; lactam 1-C)",AUC(0-t) at 24 h,[1],208 µg·h/mL
same,concentration at 5 h,[2],2840 ng/mL
same,Activity,[3],41.6 IU/L
same,concentration at 18 h,[4],17400 ng/mL
same,Ratio,[5],316
same,concentration at 24 h,[6],1380 ng/mL
same,concentration at 24 h,[7],9990 ng/mL
same,Ratio,[8],1115
same,concentration at 8 h,[9],50 ng/mL
same,Kp at 5 h,[10],0.61
same,concentration at 8 h,[11],4860 ng/mL
same,Ratio,[12],923.1
same,AUC(0-t) at 24 h,[13],79200 ng·h/mL
same,Kp at 24 h,[14],6.22
same,Kp at 5 h,[15],0.15
same,Kp at 8 h,[16],1.23
same,Ratio,[17],5077
same,concentration at 3 h,[18],7170 ng/mL
same,Vd,[19],17.6 L
same,Kp at 3 h,[20],0.01
same,Cmax,[21],4930 ng/mL
same,concentration at 8 h,[22],3930 ng/mL
same,concentration at 18 h,[23],2380 ng/mL
same,Tmax,[24],24.2 h
same,Cmax,[25],17400 ng/mL
